ChEMBL document CHEMBL1772954, “Antifungal, cytotoxic and SAR studies of a series of N-alkyl, N-aryl and N-alkylphenyl-1,4-pyrrolediones and related compounds” (Bioorg Med Chem, 2011)
In brackets after ≈: the same amount, converted by molar mass.

Legend:
MCF7 = assay: Cytotoxicity against human MCF7 cells assessed as cell growth after 2 days by sulforhodamine B assay; assay type: functional; conditions: MCF7, 48 h
Procedure, shortened: (§1)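 NCI cell lines were run by the Monks method: cells were plated with compounds from DMSO stocks and incubated 2 days at 37 °C in 5% CO2, in duplicate. Cells were fixed with cold TCA, stained with 0.4% SRB, and the bound dye was solubilized in 10 mM tris-base and read at 515 nm. The zero-day control was subtracted, and GI50 was taken from the curves.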

NCI-H460 = assay: Cytotoxicity against human H460 cells assessed as cell growth after 2 days by sulforhodamine B assay; assay type: functional; conditions: NCI-H460, 48 h; procedure, shortened: as §1
SF-268 = assay: Cytotoxicity against human SF268 cells assessed as cell growth after 2 days by sulforhodamine B assay; assay type: functional; conditions: SF-268, 48 h; procedure, shortened: as §1
[1] = Cytotoxicity against human erythrocytes assessed as hemolysis by spectrometric analysis; assay type: cell-based, Erythrocyte
Procedure, shortened: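 Human heparinized red blood cells were washed in PBS at pH 7.0 and suspended at 4% in sterile 5% glucose. Compounds from DMSO stocks were diluted in 5% glucose to final concentrations of 250 to 0.24 µg/ml and incubated with the cells at 37 °C. Released hemoglobin was read at 540 nm. HC50 is the concentration giving 50% lysis relative to the drug-free value.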

Candida albicans = assay: Antifungal activity against Candida albicans ATCC 10213; assay type: functional
Procedure, shortened: (§2)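 CLSI M27-A3 broth microdilution in RPMI-1640 buffered to pH 7.0 with MOPS. Inoculum 1-5 × 10^3 CFU/mL. Compound twofold dilutions from 250 to 0.24 µg/ml, final DMSO <1%. Incubated at 35 °C in a moist, dark chamber and read at 48 h. MIC is the lowest concentration giving total growth inhibition. For MFC, 5 µL from clear wells was plated in duplicate on SDA; MFC is the lowest concentration with no growth.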

Candida tropicalis = assay: Antifungal activity against Candida tropicalis C 131 2000; assay type: functional; procedure, shortened: as §2
Saccharomyces cerevisiae = assay: Antifungal activity against Saccharomyces cerevisiae ATCC 9763; assay type: functional; procedure, shortened: as §2
Cryptococcus neoformans = assay: Antifungal activity against Cryptococcus neoformans ATCC 32264; assay type: functional; procedure, shortened: as §2
Aspergillus fumigatus = assay: Antifungal activity against Aspergillus fumigatus ATCC 26934; assay type: functional
Procedure, shortened: (§3)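 Broth microdilution per CLSI M38-A2 in RPMI-1640 with MOPS at pH 7.0. Inoculum 1-5 × 10^3 CFU/mL, with twofold compound dilutions spanning 250-0.24 µg/ml (final DMSO <1%). Plates incubated at 35 °C, moist and dark, and read when the control fungus had grown. MIC is total growth inhibition. MFC comes from subculturing clear wells in duplicate onto SDA.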

Aspergillus flavus = assay: Antifungal activity against Aspergillus flavus ATCC 9170; assay type: functional; procedure, shortened: as §3
Aspergillus niger = assay: Antifungal activity against Aspergillus niger ATCC 9029; assay type: functional; procedure, shortened: as §3
Nannizzia gypsea = assay: Antifungal activity against Microsporum gypseum C 115 2000; assay type: functional
Procedure, shortened: (§4)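 Dermatophytes tested by CLSI M38-A2 microdilution in MOPS-buffered RPMI-1640 at pH 7.0. Inoculum 1-5 × 10^3 CFU/mL; compounds 250 to 0.24 µg/ml in twofold steps, final DMSO <1%. Incubated at 28 °C in a moist, dark chamber and read according to control growth. MIC is the lowest concentration with complete inhibition. MFC is the lowest concentration with no growth after duplicate subculture on SDA.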

Trichophyton rubrum = assay: Antifungal activity against Trichophyton rubrum C 113 2000; assay type: functional; procedure, shortened: as §4
[2] = test system: Trichophyton mentagrophytes; assay: Antifungal activity against Trichophyton mentagrophytes ATCC 9972; assay type: functional; procedure, shortened: as §4

Row | SMILES | MIC (Candida albicans) [µg/mL] | MIC (Candida tropicalis) [µg/mL] | MIC (Saccharomyces cerevisiae) [µg/mL] | MIC (Cryptococcus neoformans) [µg/mL] | MIC (Aspergillus fumigatus) [µg/mL] | MIC (Aspergillus flavus) [µg/mL] | MIC (Aspergillus niger) [µg/mL] | MIC (Nannizzia gypsea) [µg/mL] | GI50 (MCF7) [µg/mL] | GI50 (NCI-H460) [µg/mL] | GI50 (SF-268) [µg/mL] | HC50 [1] [µg/mL] | MFC (Candida albicans) [µg/mL] | MFC (Candida tropicalis) [µg/mL] | MFC (Saccharomyces cerevisiae) [µg/mL] | MFC (Cryptococcus neoformans) [µg/mL] | MFC (Aspergillus fumigatus) [µg/mL] | MFC (Aspergillus flavus) [µg/mL] | MFC (Aspergillus niger) [µg/mL] | MFC (Nannizzia gypsea) [µg/mL] | also measured
1 | O=C1C=CC(=O)N1c1ccc(F)cc1F | 15.6 (≈ 74.7 µM) | 15.6 (≈ 74.7 µM) | 7.81 (≈ 37.3 µM) | 7.81 (≈ 37.3 µM) | 31.2 (≈ 149 µM) | 62.5 (≈ 299 µM) | 15.6 (≈ 74.7 µM) | 3.9 (≈ 18.6 µM) | > 10 | > 10 | > 10 | > 250 | 31.2 (≈ 149 µM) | 31.2 (≈ 149 µM) | 15.6 (≈ 74.7 µM) | 7.81 (≈ 37.3 µM) | 31.2 (≈ 149 µM) | 62.5 (≈ 299 µM) | 31.2 (≈ 149 µM) | 7.81 (≈ 37.3 µM) | MFC (Trichophyton rubrum): 7.81 µg/mL (≈ 37.3 µM); MIC (Trichophyton rubrum): 3.9 µg/mL (≈ 18.6 µM); MFC [2]: 7.81 µg/mL (≈ 37.3 µM); MIC [2]: 3.9 µg/mL (≈ 18.6 µM)
2 | CC(C)(C)c1ccccc1N1C(=O)C=CC1=O | 3.9 (≈ 17 µM) | 3.9 (≈ 17 µM) | 3.9 (≈ 17 µM) | 3.9 (≈ 17 µM) | 15.6 (≈ 68.2 µM) | 62.5 (≈ 273 µM) | 62.5 (≈ 273 µM) | 1.95 (≈ 8.5 µM) | > 10 | > 10 | > 10 | > 250 | 3.9 (≈ 17 µM) | 3.9 (≈ 17 µM) | 7.81 (≈ 34.1 µM) | 7.81 (≈ 34.1 µM) | 31.2 (≈ 136 µM) | 62.5 (≈ 273 µM) | 125 (≈ 545 µM) | 3.9 (≈ 17 µM) | MFC (Trichophyton rubrum): 3.9 µg/mL (≈ 17 µM); MIC (Trichophyton rubrum): 1.95 µg/mL (≈ 8.5 µM); MFC [2]: 3.9 µg/mL (≈ 17 µM); MIC [2]: 1.95 µg/mL (≈ 8.5 µM)
3 | O=C1C=CC(=O)N1c1ccc(I)cc1 | 31.2 (≈ 104 µM) | 31.2 (≈ 104 µM) | 7.81 (≈ 26.1 µM) | 7.81 (≈ 26.1 µM) | 62.5 (≈ 209 µM) | 62.5 (≈ 209 µM) | 62.5 (≈ 209 µM) | 3.9 (≈ 13 µM) | > 10 | > 10 | > 10 | > 250 | 62.5 (≈ 209 µM) | 62.5 (≈ 209 µM) | 7.81 (≈ 26.1 µM) | 15.6 (≈ 52.3 µM) | 125 (≈ 418 µM) | 125 (≈ 418 µM) | 125 (≈ 418 µM) | 7.81 (≈ 26.1 µM) | MFC (Trichophyton rubrum): 7.81 µg/mL (≈ 26.1 µM); MIC (Trichophyton rubrum): 3.9 µg/mL (≈ 13 µM); MFC [2]: 7.81 µg/mL (≈ 26.1 µM); MIC [2]: 3.9 µg/mL (≈ 13 µM)
4 | O=C1C=CC(=O)N1c1ccc(F)cc1 | 15.6 (≈ 81.8 µM) | 15.6 (≈ 81.8 µM) | 3.9 (≈ 20.4 µM) | 7.81 (≈ 40.9 µM) | 15.6 (≈ 81.8 µM) | 15.6 (≈ 81.8 µM) | 7.81 (≈ 40.9 µM) | 3.9 (≈ 20.4 µM) | > 10 | > 10 | > 10 | > 250 | 15.6 (≈ 81.8 µM) | 15.6 (≈ 81.8 µM) | 7.81 (≈ 40.9 µM) | 15.6 (≈ 81.8 µM) | 31.2 (≈ 163 µM) | 15.6 (≈ 81.8 µM) | 7.81 (≈ 40.9 µM) | 7.81 (≈ 40.9 µM) | MFC (Trichophyton rubrum): 7.81 µg/mL (≈ 40.9 µM); MIC (Trichophyton rubrum): 3.9 µg/mL (≈ 20.4 µM); MFC [2]: 7.81 µg/mL (≈ 40.9 µM); MIC [2]: 3.9 µg/mL (≈ 20.4 µM)

Further compounds by falling MIC (Candida albicans), results first:

Row | MIC (Candida albicans) [µg/mL] | MIC (Candida tropicalis) [µg/mL] | MIC (Saccharomyces cerevisiae) [µg/mL] | MIC (Cryptococcus neoformans) [µg/mL] | MIC (Aspergillus fumigatus) [µg/mL] | MIC (Aspergillus flavus) [µg/mL] | MIC (Aspergillus niger) [µg/mL] | MIC (Nannizzia gypsea) [µg/mL] | SMILES | GI50 (MCF7) [µg/mL] | GI50 (NCI-H460) [µg/mL] | GI50 (SF-268) [µg/mL] | HC50 [1] [µg/mL] | MFC (Candida albicans) [µg/mL] | MFC (Candida tropicalis) [µg/mL] | MFC (Saccharomyces cerevisiae) [µg/mL] | MFC (Cryptococcus neoformans) [µg/mL] | MFC (Aspergillus fumigatus) [µg/mL] | MFC (Aspergillus flavus) [µg/mL] | MFC (Aspergillus niger) [µg/mL] | MFC (Nannizzia gypsea) [µg/mL] | also measured
5 | 62.5 (≈ 301 µM) | 7.81 (≈ 37.6 µM) | 3.9 (≈ 18.8 µM) | 3.9 (≈ 18.8 µM) | 62.5 (≈ 301 µM) | 62.5 (≈ 301 µM) | 31.2 (≈ 151 µM) | 3.9 (≈ 18.8 µM) | O=C1C=CC(=O)N1c1ccc(Cl)cc1 | > 10 | > 10 | > 10 | > 250 | 62.5 (≈ 301 µM) | 15.6 (≈ 75.3 µM) | 7.81 (≈ 37.6 µM) | 7.81 (≈ 37.6 µM) | 125 (≈ 602 µM) | 125 (≈ 602 µM) | 62.5 (≈ 301 µM) | 7.81 (≈ 37.6 µM) | MFC (Trichophyton rubrum): 7.81 µg/mL (≈ 37.6 µM); MIC (Trichophyton rubrum): 3.9 µg/mL (≈ 18.8 µM); MFC [2]: 7.81 µg/mL (≈ 37.6 µM); MIC [2]: 3.9 µg/mL (≈ 18.8 µM)
6 | 15.6 (≈ 62 µM) | 15.6 (≈ 62 µM) | 7.81 (≈ 31 µM) | 7.81 (≈ 31 µM) | 31.2 (≈ 124 µM) | 31.2 (≈ 124 µM) | 31.2 (≈ 124 µM) | 3.9 (≈ 15.5 µM) | O=C1C=CC(=O)N1c1ccc(Br)cc1 | > 10 | > 10 | > 10 | > 250 | 31.2 (≈ 124 µM) | 62.5 (≈ 248 µM) | 15.6 (≈ 62 µM) | 15.6 (≈ 62 µM) | 62.5 (≈ 248 µM) | 62.5 (≈ 248 µM) | 62.5 (≈ 248 µM) | 3.9 (≈ 15.5 µM) | MFC (Trichophyton rubrum): 3.9 µg/mL (≈ 15.5 µM); MIC (Trichophyton rubrum): 1.95 µg/mL (≈ 7.74 µM); MFC [2]: 3.9 µg/mL (≈ 15.5 µM); MIC [2]: 1.95 µg/mL (≈ 7.74 µM)
